# Activity calls are given as the source filed them. The calls are words filed in the database; no cut-off is given here.
# Tests used:
# Escherichia coli [1] = assay: Antibacterial activity against Escherichia coli ATCC 8739 assessed as inhibition of bacterial growth incubated for 24 hrs by resazurin dye based broth microdilution method; format: functional
# How it was run: (§1)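 CLSI broth microdilution in cation-adjusted Mueller Hinton broth, pH 7.4 (±0.2). Compounds dissolved in DMSO at 25.6 mg mL⁻¹ (stock), diluted to 1–256 µg mL⁻¹. Inoculum 5 × 10⁵ CFU mL⁻¹ final; 24 h at 37 °C, static. Resazurin 0.015% then added, 2–4 h more; wells staying blue read as above MIC. Sulfacetamide reference.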
# Staphylococcus aureus [2] = assay: Antibacterial activity against Staphylococcus aureus CIP 107093 assessed as inhibition of bacterial growth incubated for 24 hrs by resazurin dye based broth microdilution method; format: functional; how it was run: as §1
# Bacillus subtilis [3] = assay: Antibacterial activity against Bacillus subtilis ATCC 6051 assessed as inhibition of bacterial growth incubated for 24 hrs by resazurin dye based broth microdilution method; format: functional; how it was run: as §1
# Pseudomonas aeruginosa [4] = assay: Antibacterial activity against Pseudomonas aeruginosa ATCC 27853 assessed as inhibition of bacterial growth incubated for 24 hrs by resazurin dye based broth microdilution method; format: functional; how it was run: as §1
# Bacillus subtilis [5] = assay: Antibacterial activity against Bacillus subtilis ATCC 6051 assessed as inhibition of bacterial growth at 1 to 256 ug/ml incubated for 24 hrs by resazurin dye based broth microdilution method; format: functional, organism-based; conditions: dose 1-256 µg/ml; how it was run: as §1
# Escherichia coli [6] = assay: Antibacterial activity against Escherichia coli ATCC 8739 assessed as inhibition of bacterial growth at 1 to 256 ug/ml incubated for 24 hrs by resazurin dye based broth microdilution method; format: functional, organism-based; conditions: dose 1-256 µg/ml; how it was run: as §1
# Pseudomonas aeruginosa [7] = assay: Antibacterial activity against Pseudomonas aeruginosa ATCC 27853 assessed as inhibition of bacterial growth at 1 to 256 ug/ml incubated for 24 hrs by resazurin dye based broth microdilution method; format: functional, organism-based; conditions: dose 1-256 µg/ml; how it was run: as §1
# Staphylococcus aureus [8] = assay: Antibacterial activity against Staphylococcus aureus CIP 107093 assessed as inhibition of bacterial growth at 1 to 256 ug/ml incubated for 24 hrs by resazurin dye based broth microdilution method; format: functional, organism-based; conditions: dose 1-256 µg/ml; how it was run: as §1
# Escherichia coli [9] = assay: Antibiofilm activity against Escherichia coli ATCC 8739 assessed as inhibition of biofilm formation at 0.5 times of MIC by crystal violet staining based analysis relative to control; format: functional
# How it was run: (§2)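 Overnight cultures inoculated into fresh LB with compound at ½ MIC and grown 24 h at 37 °C, static. Growth read at 580 nm. Medium discarded, wells rinsed with distilled water, stained with 0.1% crystal violet, dye solubilized in 30% acetic acid, OD 595 nm; uninoculated-control staining subtracted. At least three independent replicates, mean ± SEM; one-way ANOVA with Dunnett test.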
# Pseudomonas aeruginosa [10] = assay: Antibiofilm activity against Pseudomonas aeruginosa ATCC 27853 assessed as inhibition of biofilm formation at 0.5 times of MIC by crystal violet staining based analysis relative to control; format: functional; how it was run: as §2
# Caco-2 = assay: Cytotoxicity against human Caco-2 cells incubated for 24 hrs by CyQuant LDH assay; format: toxicity, cell-based; conditions: caco-2, 24 h
# How it was run: (§3)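 HaCaT (10% FCS) or Caco-2 (20% FCS) grown in DMEM with 1% penicillin–streptomycin, 37 °C, 5% CO₂. Seeded in 24-well plates, grown 72 h, rinsed with PBS, then exposed 24 h to compounds at MIC and ½ MIC in fresh DMEM. LDH release measured. Untreated and damaged-cell controls; two independent assays, at least 2 replicates, mean ± SEM.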
# HaCaT = assay: Cytotoxicity against human HaCaT cells incubated for 24 hrs by CyQuant LDH assay; format: toxicity, cell-based; how it was run: as §3
MIC (Escherichia coli [1]) [µg/mL],MIC (Staphylococcus aureus [2]) [µg/mL],MIC (Bacillus subtilis [3]) [µg/mL],MIC (Pseudomonas aeruginosa [4]) [µg/mL],SMILES,Activity (Bacillus subtilis [5]),Activity (Escherichia coli [6]),Activity (Pseudomonas aeruginosa [7]),Activity (Staphylococcus aureus [8]),further results
> 256,> 256,> 256,> 256,Nc1ccc(S(=O)(=O)NC(=O)c2cc(F)c(F)c(F)c2)cc1,,,,,
,,,,CC(=O)Nc1ccc(S(=O)(=O)NC(=O)c2cc(F)c(F)c(F)c2)cc1,inactive,inactive,inactive,inactive,
,,,,CC(=O)Nc1ccc(S(=O)(=O)NC(=O)c2ccc(Cl)cc2Cl)cc1,inactive,inactive,inactive,inactive,
32,> 256,128,> 256,Nc1ccc(S(=O)(=O)NC(=O)c2ccccc2)cc1 [SULFABENZAMIDE],,,,,inhibition (INH) (Escherichia coli [9]): 30%; inhibition (INH) (Pseudomonas aeruginosa [10]): 14%; Activity (Caco-2): Non-Toxic; Activity (HaCaT): Non-Toxic
,,,,COc1cccc(C(=O)NS(=O)(=O)c2ccc(NC(C)=O)cc2)c1,inactive,inactive,inactive,inactive,
,,,,CC(=O)Nc1ccc(S(=O)(=O)NC(=O)c2ccc([N+](=O)[O-])cc2)cc1,inactive,inactive,inactive,inactive,
32,256,128,> 256,CC(=O)NS(=O)(=O)c1ccc(N)cc1 [SULFACETAMIDE],,,,,Activity (Caco-2): Non-Toxic; Activity (HaCaT): Non-Toxic
,,,,CC(=O)Nc1ccc(S(=O)(=O)NC(=O)c2ccc(C(F)(F)F)cc2)cc1,inactive,inactive,inactive,inactive,
> 256,> 256,> 256,> 256,Nc1ccc(S(=O)(=O)NC(=O)c2ccc(Cl)cc2Cl)cc1,,,,,
32,> 256,256,> 256,COc1cccc(C(=O)NS(=O)(=O)c2ccc(N)cc2)c1,,,,,inhibition (INH) (Escherichia coli [9]): 42%; inhibition (INH) (Pseudomonas aeruginosa [10]): 23%; Activity (Caco-2): Non-Toxic; Activity (HaCaT): Non-Toxic
,,,,COc1ccccc1C(=O)NS(=O)(=O)c1ccc(NC(C)=O)cc1,inactive,inactive,inactive,inactive,
,,,,CC(=O)Nc1ccc(S(=O)(=O)NC(=O)c2ccccc2)cc1,inactive,inactive,inactive,inactive,
,,,,COc1cc(C(=O)NS(=O)(=O)c2ccc(NC(C)=O)cc2)ccc1[N+](=O)[O-],inactive,inactive,inactive,inactive,
> 256,> 256,> 256,> 256,COc1cc(C(=O)NS(=O)(=O)c2ccc(N)cc2)ccc1[N+](=O)[O-],,,,,
> 256,> 256,> 256,> 256,Nc1ccc(S(=O)(=O)NC(=O)c2ccc(C(F)(F)F)cc2)cc1,,,,,
,,,,CC(=O)Nc1ccc(S(=O)(=O)NC(C)=O)cc1,inactive,inactive,inactive,inactive,
> 256,> 256,256,> 256,Nc1ccc(S(=O)(=O)NC(=O)c2ccc([N+](=O)[O-])cc2)cc1,,,,,
256,256,64,> 256,COc1ccccc1C(=O)NS(=O)(=O)c1ccc(N)cc1,,,,,Activity (Escherichia coli [9]): Active; Activity (Pseudomonas aeruginosa [10]): Active; Activity (Caco-2): Non-Toxic; Activity (HaCaT): Non-Toxic

# — ChEMBL document CHEMBL5329163, “N-Acylsulfonamide: a valuable moiety to design new sulfa drug analogues” (RSC Med Chem, 2023)
